Assay results from ChEMBL document CHEMBL1137381, “Biarylpyrazole inverse agonists at the cannabinoid CB1 receptor: importance of the C-3 carboxamide oxygen/lysine3.28(192) interaction” (J Med Chem, 2006).

Key:
[1] = target: Cannabinoid receptor 1 (Rattus norvegicus) (UniProt P20272); assay: Agonist activity against rat CB1 receptor expressed in superior cervical ganglion neurons assessed as increase in calcium ion current at 1 uM relative to control; assay type: functional, tissue-based
Method in brief: (§1)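 Rat SCG neurons nuclear-injected with N-terminally HA-tagged rat CB1 cDNA (100 ng/µL) plus EGFP marker plasmid, incubated overnight. Whole-cell voltage-clamp at 24-26 °C. Ca²⁺ current measured 10 ms into step to +5 mV, preceded by 50 ms prepulse to +80 mV. Test drug superfused alone, diluted from 10 mM DMSO stock. Current increase expressed as % of control amplitude; paired t-test.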

[2] = target: Cannabinoid receptor 1 (Rattus norvegicus) (UniProt P20272); assay: Antagonist activity against rat CB1 receptor expressed in superior cervical ganglion neurons assessed as block of WIN-55212-2-elicited calcium ion current inhibition at 1 uM relative to control; assay type: functional, tissue-based; set-up: scale not given: the % may be the effect or the level left
Method in brief: (§2)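 SCG neurons from rat, nuclear-injected with HA-tagged rat CB1 cDNA, recorded after overnight incubation by whole-cell patch clamp at room temperature. Ca²⁺ currents isolated with TEA/TTX external solution and NMDG/EGTA pipette solution. WIN55,212-2 (1 µM) coapplied with test compound. Inhibition of Ca²⁺ current expressed as % of control amplitude, taken 10 ms after the step to +5 mV.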

Cannabinoid receptor 1 [3] = target: T1, Cannabinoid receptor 1 (Homo sapiens, UniProt P21554); assay: biochemical; assay type: cell-based, HEK293
T1 sequence (P21554 whole entry): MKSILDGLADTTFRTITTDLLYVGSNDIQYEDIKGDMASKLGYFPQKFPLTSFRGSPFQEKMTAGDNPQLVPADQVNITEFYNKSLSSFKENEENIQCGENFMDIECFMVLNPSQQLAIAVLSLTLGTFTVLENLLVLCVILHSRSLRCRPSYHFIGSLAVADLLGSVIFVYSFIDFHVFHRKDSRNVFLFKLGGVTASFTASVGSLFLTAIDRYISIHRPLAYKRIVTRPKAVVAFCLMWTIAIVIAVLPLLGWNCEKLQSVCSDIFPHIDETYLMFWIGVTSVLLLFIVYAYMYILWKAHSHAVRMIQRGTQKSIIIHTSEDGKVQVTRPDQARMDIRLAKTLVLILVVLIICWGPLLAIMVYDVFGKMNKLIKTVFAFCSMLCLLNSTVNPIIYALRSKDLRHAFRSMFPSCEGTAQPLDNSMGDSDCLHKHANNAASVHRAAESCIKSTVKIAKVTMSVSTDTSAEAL

[4] = target: Cannabinoid receptor 1 (Rattus norvegicus) (UniProt P20272); assay: Agonist activity against rat CB1 receptor expressed in superior cervical ganglion neurons assessed as increase in calcium ion current at 10 uM relative to control; assay type: functional, tissue-based; method in brief: as §1
Cannabinoid receptor 1 [5] = target: T1, Cannabinoid receptor 1; assay: biochemical; assay type: cell-based, HEK293; remark: listed apart in the source
Cannabinoid receptor 1 [6] = target: T1, Cannabinoid receptor 1; assay: biochemical; assay type: cell-based, HEK293; remark: listed apart in the source
[7] = target: Cannabinoid receptor 1 (Rattus norvegicus) (UniProt P20272); assay: Antagonist activity against rat CB1 receptor expressed in superior cervical ganglion neurons assessed as block of WIN-55212-2-elicited calcium ion current inhibition at 10 uM relative to control; assay type: functional, tissue-based; set-up: scale not given: the % may be the effect or the level left; method in brief: as §2

Sequence of Cannabinoid receptor 1 (Rattus norvegicus) (P20272 whole entry, the tested form may be a part): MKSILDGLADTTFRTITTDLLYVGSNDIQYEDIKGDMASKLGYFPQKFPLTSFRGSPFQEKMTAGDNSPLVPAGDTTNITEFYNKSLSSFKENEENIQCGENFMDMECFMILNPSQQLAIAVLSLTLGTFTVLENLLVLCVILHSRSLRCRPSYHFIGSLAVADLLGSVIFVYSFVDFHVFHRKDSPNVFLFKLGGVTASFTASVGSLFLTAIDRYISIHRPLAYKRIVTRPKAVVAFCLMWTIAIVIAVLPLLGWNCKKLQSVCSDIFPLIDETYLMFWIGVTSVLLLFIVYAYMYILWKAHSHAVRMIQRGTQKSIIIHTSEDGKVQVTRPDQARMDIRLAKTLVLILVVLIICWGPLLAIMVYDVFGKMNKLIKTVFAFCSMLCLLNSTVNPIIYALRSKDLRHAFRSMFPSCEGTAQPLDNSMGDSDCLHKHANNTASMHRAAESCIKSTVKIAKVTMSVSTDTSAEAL

SMILES | Activity [1] | Activity [2] | Ki (Cannabinoid receptor 1 [3]) | Activity [4] | Ki (Cannabinoid receptor 1 [5]) | Ki (Cannabinoid receptor 1 [6]) | Activity [7]
Cc1c(C(=O)c2cccc3ccccc23)c2cccc3c2n1[C@H](CN1CCOCC1)CO3 | 47.1% | – | – | – | – | – | –
Cc1c(C(=O)NN2CCCCC2)nn(-c2ccc(Cl)cc2Cl)c1-c1ccc(Cl)cc1 | 46.6% | -4.8% | – | – | – | – | –
Cc1c(/C=C/N2CCCCC2)nn(-c2ccc(Cl)cc2Cl)c1-c1ccc(Cl)cc1 | 3.2% | -2.5% | 223 nM | 13.9% | 213 nM | 258 nM | 0.7%
Cc1c(C(=O)NC2CCCCC2)nn(-c2ccc(Cl)cc2Cl)c1-c1ccc(Cl)cc1 | 35.2% | -3.8% | 3.7 nM | – | 1.8 nM | 5 nM | –
Cc1c(C(=O)N(C)C2CCCCC2)nn(-c2ccc(Cl)cc2Cl)c1-c1ccc(Cl)cc1 | 26.1% | -4.5% | 107 nM | 23.9% | 30 nM | 54 nM | -7%
Cc1c(/C=C/C2CCCCC2)nn(-c2ccc(Cl)cc2Cl)c1-c1ccc(Cl)cc1 | 8.6% | 28.1% | 60 nM | – | 31.3 nM | 85 nM | –
Cc1c(/C=N/N2CCCCC2)nn(-c2ccc(Cl)cc2Cl)c1-c1ccc(Cl)cc1 | 11.5% | 2.6% | 19 nM | – | 17 nM | 57 nM | –
